Results published in ChEMBL document CHEMBL4382219, “Synthesis and Biological Evaluation of Cajaninstilbene Acid and Amorfrutins A and B as Inhibitors of the Pseudomonas aeruginosa Quorum Sensing System” (J Nat Prod, 2018).
Activity calls are given as the source filed them. No cut-off for these calls is given here.

Key:
Pseudomonas aeruginosa [1] = test: Anti-biofilm activity against Pseudomonas aeruginosa PAO1 at 50 uM after 24 hrs by crystal violet staining based assay relative to control; format: functional
How it was run: (§1)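 PAO1 grown overnight in LB, then diluted in ABTGC medium (B-medium with 0.1% MgCl₂, 0.1% CaCl₂, 0.1% FeCl₃, plus 10% A10, 0.2% glucose, 0.2% casamino acids) and mixed with compound. Static 24 h at 37 °C. Wells PBS-washed, MeOH-fixed 20 min, stained 20 min with 0.1% w/v crystal violet, then dissolved in 33% AcOH.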

Pseudomonas aeruginosa [2] = test: Anti-biofilm activity against Pseudomonas aeruginosa PAO1 at 1 to 50 uM after 24 hrs by crystal violet staining based assay relative to control; format: functional; how it was run: as §1
Pseudomonas aeruginosa [3] = test: Anti-biofilm activity against Pseudomonas aeruginosa PAO1 after 24 hrs by crystal violet staining based assay; format: functional, organism-based; how it was run: as §1
Pseudomonas aeruginosa [4] = test: Toxicity in Pseudomonas aeruginosa PAO1 assessed as growth inhibition at 1 to 50 uM after 2 to 16 hrs; format: organism-based; conditions: in vivo
Pseudomonas aeruginosa [5] = test: Toxicity in Pseudomonas aeruginosa PAO1 harboring mini-ctx-lacZ assessed as effect on beta-galactosidase activity at 2.5 to 50 uM beta-galactosidase reporter gene assay; format: organism-based; conditions: in vivo
[6] = molecular target: T1, Anthranilate--CoA ligase (Pseudomonas aeruginosa (strain ATCC 15692 / DSM 22644 / CIP 104116 /JCM 14847 / LMG 12228 / 1C / PRS 101 / PAO1)) (UniProt Q9I4X3); test: Inhibition of pqsA quorum sensing system in Pseudomonas aeruginosa PAO1 harboring mini-ctx-pqsA-lacZ after 24 hrs by beta-galactosidase reporter gene assay
T1 sequence (whole entry): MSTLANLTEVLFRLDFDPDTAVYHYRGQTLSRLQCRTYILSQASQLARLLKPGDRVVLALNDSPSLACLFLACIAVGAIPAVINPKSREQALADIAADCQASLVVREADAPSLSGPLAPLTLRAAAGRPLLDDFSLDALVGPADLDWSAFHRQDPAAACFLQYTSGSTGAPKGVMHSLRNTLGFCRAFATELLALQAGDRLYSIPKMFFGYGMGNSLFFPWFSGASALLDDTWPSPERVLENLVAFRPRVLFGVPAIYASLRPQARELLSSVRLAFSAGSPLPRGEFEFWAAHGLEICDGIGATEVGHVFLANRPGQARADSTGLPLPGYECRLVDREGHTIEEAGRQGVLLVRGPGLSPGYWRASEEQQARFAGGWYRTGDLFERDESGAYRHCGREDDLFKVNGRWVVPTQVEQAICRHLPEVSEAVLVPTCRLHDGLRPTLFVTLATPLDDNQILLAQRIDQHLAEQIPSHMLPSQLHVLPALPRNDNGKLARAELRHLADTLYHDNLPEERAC

[7] = molecular target: 3-(3-hydroxydecanoyloxy)decanoate synthase (Pseudomonas aeruginosa (strain ATCC 15692 / PAO1 / 1C / PRS 101 / LMG12228)) (UniProt Q51559); test: Inhibition of RhlA quorum sensing system in Pseudomonas aeruginosa PAO1 assessed as reduction in rhamnolipid production at 10 to 50 uM after 20 hrs
How it was run: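 Rhamnolipid by orcinol method: overnight PAO1 diluted in phosphate minimal medium with 0.6% glycerol, 5 mL cultures shaken at 37 °C for 20 h with compound at various concentrations; DMSO control. Cultures centrifuged 12000g, 4 °C, 5 min; orcinol reaction at 80 °C for 30 min. A421 divided by final OD600.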

[8] = molecular target: Elastase (Pseudomonas aeruginosa (strain ATCC 15692 / PAO1 / 1C / PRS 101 / LMG12228)) (UniProt P14756); test: Inhibition of lasB quorum sensing system in Pseudomonas aeruginosa PAO1 assessed as reduction in elastase release at 10 uM after 24 hrs relative to control
How it was run: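 Elastase: overnight wild-type PAO1 diluted in ABTGC medium to OD600 0.01 and grown 24 h at 37 °C with shaking at 200 rpm. Supernatant elastase measured by a fluorogenic elastase kit. PAO1ΔlasIΔrhlI served as blank; DMSO as control.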

[9] = molecular target: T1, Anthranilate--CoA ligase (Pseudomonas aeruginosa (strain ATCC 15692 / DSM 22644 / CIP 104116 /JCM 14847 / LMG 12228 / 1C / PRS 101 / PAO1)); test: Inhibition of pqsA quorum sensing system in Pseudomonas aeruginosa PAO1 assessed as reduction in pyocyanin release at 10 uM after 20 hrs relative to control
How it was run: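 Pyocyanin: overnight PAO1 diluted in LB to OD600 0.01; 20 mL cultures shaken at 37 °C for 20 h. Centrifuged at 1500g for 10 min; supernatant absorbance read at 695 nm. PAO1ΔlasIΔrhlI served as blank; DMSO as control.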

[10] = molecular target: Elastase (Pseudomonas aeruginosa (strain ATCC 15692 / PAO1 / 1C / PRS 101 / LMG12228)) (UniProt P14756); test: Inhibition of lasB quorum sensing system in Pseudomonas aeruginosa PAO1 harboring mini-ctx-lasB-lacZ at 50 uM in presence of ODdHL by beta-galactosidase reporter gene assay
How it was run: (§2)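 Competition: overnight lasB-lacZ or pqsA-lacZ reporter cultures diluted in ABTGC medium to OD600 0.01. Compound at 50 μM added with ODdHL (lasB) or PQS (pqsA) at final 50, 20, 10 or 0 μM. β-galactosidase measured when OD600 reached 1.0. DMSO control; triplicate.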

[11] = molecular target: T1, Anthranilate--CoA ligase (Pseudomonas aeruginosa (strain ATCC 15692 / DSM 22644 / CIP 104116 /JCM 14847 / LMG 12228 / 1C / PRS 101 / PAO1)); test: Inhibition of pqsA quorum sensing system in Pseudomonas aeruginosa PAO1 harboring mini-ctx-pqsA-lacZ at 50 uM in presence of PQS by beta-galactosidase reporter gene assay; how it was run: as §2
[12] = molecular target: Elastase (Pseudomonas aeruginosa (strain ATCC 15692 / PAO1 / 1C / PRS 101 / LMG12228)) (UniProt P14756); test: Inhibition of lasB quorum sensing system in Pseudomonas aeruginosa PAO1 harboring mini-ctx-lasB-lacZ after 6 hrs by beta-galactosidase reporter gene assay
[13] = molecular target: 3-(3-hydroxydecanoyloxy)decanoate synthase (Pseudomonas aeruginosa (strain ATCC 15692 / PAO1 / 1C / PRS 101 / LMG12228)) (UniProt Q51559); test: Inhibition of RhlA quorum sensing system in Pseudomonas aeruginosa PAO1 harboring mini-ctx-RhlA-lacZ at 50 uM after 6 hrs by beta-galactosidase reporter gene assay
[14] = molecular target: 3-(3-hydroxydecanoyloxy)decanoate synthase (Pseudomonas aeruginosa (strain ATCC 15692 / PAO1 / 1C / PRS 101 / LMG12228)) (UniProt Q51559); test: Inhibition of RhlA quorum sensing system in Pseudomonas aeruginosa PAO1 harboring mini-ctx-RhlA-lacZ at 2.5 to 20 uM after 6 hrs by beta-galactosidase reporter gene assay

Sequence of Elastase (Pseudomonas aeruginosa (strain ATCC 15692 / PAO1 / 1C / PRS 101 / LMG12228)) (P14756 198-498 limits assumed): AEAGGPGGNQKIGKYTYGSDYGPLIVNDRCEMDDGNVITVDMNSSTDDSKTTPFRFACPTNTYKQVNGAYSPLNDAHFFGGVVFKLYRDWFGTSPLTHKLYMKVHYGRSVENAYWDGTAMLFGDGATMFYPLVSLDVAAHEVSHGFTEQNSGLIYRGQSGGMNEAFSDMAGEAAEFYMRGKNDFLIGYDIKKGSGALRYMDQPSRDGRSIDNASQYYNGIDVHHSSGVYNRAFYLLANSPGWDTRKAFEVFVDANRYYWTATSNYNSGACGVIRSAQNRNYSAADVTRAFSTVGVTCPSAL

| SMILES | Activity (Pseudomonas aeruginosa [1]) | other results |
| --- | --- | --- |
| COc1cc(/C=C/c2ccccc2)c(C(=O)O)c(OC(C)=O)c1CC=C(C)C | -24.4% | – |
| COc1cc(CCc2ccccc2)c(C=O)c(OC(C)=O)c1C/C=C(\C)CCC=C(C)C | 24.7% | – |
| COc1cc(/C=C/c2ccccc2)c(C=O)c(OC(C)=O)c1CC=C(C)C | -12.5% | – |
| COc1cc(CCc2ccccc2)c(C(=O)O)c(O)c1CC=C(C)C [AMORFRUTIN A] | -31.3% | – |
| COc1cc(CCc2ccccc2)c(C(=O)O)c(OC(C)=O)c1CC=C(C)C | 36.9% | – |
| COc1cc(CCc2ccccc2)c(C=O)c(O)c1C/C=C(\C)CCC=C(C)C | 53.1% | – |
| COc1cc(CCc2ccccc2)c(C(=O)O)c(OC(C)=O)c1C/C=C(\C)CCC=C(C)C | -32.9% | – |
| COc1cc(CCc2ccccc2)c(C=O)c(O)c1CC=C(C)C | 26.9% | – |
| COc1cc(CCc2ccccc2)c(C(=O)O)c(O)c1C/C=C(\C)CCC=C(C)C | 50.3% | Activity (Pseudomonas aeruginosa [2]): 20 - 50%; Activity (Pseudomonas aeruginosa [3]): Dose-dependent effect; growth inhibition (GI) (Pseudomonas aeruginosa [4]): Non-Toxic; Activity (Pseudomonas aeruginosa [5]): Non-Toxic; inhibition [6]: Dose-dependent effect; inhibition [7]: inactive; inhibition [8]: 50%; inhibition [9]: 50%; inhibition [10]: inactive; inhibition [11]: inactive; inhibition [12]: Dose-dependent effect; inhibition [13]: Active; inhibition [14]: inactive |
| COc1cc(CCc2ccccc2)c(C=O)c(OC(C)=O)c1CC=C(C)C | -32.1% | – |
| COc1cc(/C=C/c2ccccc2)c(C(=O)O)c(O)c1CC=C(C)C | -41% | – |
| COc1cc(/C=C/c2ccccc2)c(C=O)c(OCC=C(C)C)c1 | -14.3% | – |
| COc1cc(/C=C/c2ccccc2)c(C=O)c(O)c1CC=C(C)C | 42.4% | – |
